{"source": "ChEMBL document CHEMBL1145798", "about": "“Deoxyribonucleoside 2'- or 3'-mixed disulfides: prodrugs to target ribonucleotide reductase and/or to inhibit HIV reverse transcription” (J Med Chem, 2003)", "key": {"CCRF-CEM [1]": {"system": "CCRF-CEM", "assay": "Antiproliferative activity was determined against human T-lymphocyte cells-CEM", "type": "functional, cell-based", "outline": "(§1)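 Cytostatic assay on proliferating cell cultures (human CEM, Molt4/C8; murine L1210, FM3A). IC50 is the compound concentration that inhibits cell proliferation by 50%.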"}, "FM3A": {"system": "FM3A", "assay": "Antiproliferative activity was determined against murine mammary carcinoma cells (FM3A)", "type": "functional, cell-based", "conditions": "Mus musculus", "outline": "as §1"}, "[2]": {"system": "Human immunodeficiency virus 1", "assay": "Effective concentration against cytopathicity of HIV-1 strain (HTLV IIIB) in CEM cell line", "type": "functional, organism-based", "conditions": "Human immunodeficiency virus 1, CCRF-CEM", "outline": "(§2)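 HIV-1 or HIV-2 (ROD) infected CEM cell cultures. EC50 is the compound concentration that protects cells against virus-induced cytopathicity by 50%.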"}, "[3]": {"system": "Human immunodeficiency virus 2", "assay": "Effective concentration against cytopathicity of HIV-2 strain (ROD) in CEM cell line", "type": "functional, organism-based", "conditions": "Human immunodeficiency virus 2, CCRF-CEM", "outline": "as §2"}, "L1210": {"system": "L1210", "assay": "Antiproliferative activity was determined against murine leukemia cells (L1210)", "type": "functional, cell-based", "conditions": "Mus musculus", "outline": "as §1"}, "MOLT-4": {"system": "MOLT-4", "assay": "Antiproliferative activity was determined against human T-lymphocyte cells -Molt4/C8", "type": "functional, cell-based", "outline": "as §1"}, "CCRF-CEM [4]": {"system": "CCRF-CEM", "assay": "Concentration required to lower intracellular dATP levels in CEM/SS cells", "type": "functional, Homo sapiens", "outline": "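CEM/SS cells exposed for 24 h at 37 °C across a dose range, then counted. dATP was measured in methanolic cell extracts by an enzymatic assay, elongation of radiolabeled oligonucleotide primers annealed to complementary templates, expressed per million viable cells. IC(dATP-50) is the concentration that depletes intracellular dATP by 50%. Mean ± SD of at least two independent experiments.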"}, "CCRF-CEM [5]": {"system": "CCRF-CEM", "assay": "Cytotoxicity was determined towards CEM/SS cells (MTT)", "type": "functional", "conditions": "Homo sapiens", "outline": "(§3)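 Cytotoxicity in CEM/SS cells measured by MTT read-out, reported as CC50.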"}, "CCRF-CEM [6]": {"system": "CCRF-CEM", "assay": "Cytotoxicity was determined towards CEM/SS cells using MTT assay", "type": "functional", "conditions": "Homo sapiens", "outline": "as §3"}, "MOLT-4 (Homo sapiens)": {"system": "MOLT-4 (Homo sapiens)", "assay": "Antiproliferative activity was determined against human T-lymphocyte cells -Molt4/C8"}, "FM3A (Mus musculus)": {"system": "FM3A (Mus musculus)", "assay": "Antiproliferative activity was determined against murine mammary carcinoma cells (FM3A)"}, "MT4 [7]": {"system": "MT4", "assay": "Effective dose against HIV-1 strain (HTLV IIIB) in infected MT-4 cell line", "type": "functional", "conditions": "Homo sapiens, read-out: ED50 (the source's name)"}, "MT4 [8]": {"system": "MT4", "assay": "Effective dose against HIV-1 strain (HTLV IIIB) in MT-4 cell line; Not active", "type": "functional, cell-based", "conditions": "Homo sapiens"}, "MT4 [9]": {"system": "MT4", "assay": "Cytotoxicity towards infected MT-4 cell line", "type": "functional", "conditions": "Homo sapiens, read-out: CD50 (the source's name)"}, "[10]": {"system": "Human immunodeficiency virus 1", "assay": "Inhibitory activity against HIV-1 strain (HTLV IIIB) in MT-4 cell line", "type": "functional", "conditions": "Human immunodeficiency virus 1, MT4; read-out: ED50 (the source's name)"}}, "note": "Activity calls are given as the source filed them. The rule behind the calls is not given here.", "data": [{"smiles": "Nc1ccn([C@@H]2O[C@H](CO)C(O)[C@@H]2S)c(=O)n1", "note": "(stereo partly drawn)", "values": [{"measurement": "IC50", "setting": "CCRF-CEM [1]", "value": 305, "unit": "µM"}, {"measurement": "IC50", "setting": "FM3A", "value": "> 675", "unit": "µM"}, {"measurement": "EC50", "setting": "[2]", "value": "> 340", "unit": "µM"}, {"measurement": "EC50", "setting": "[3]", "value": "> 340", "unit": "µM"}, {"measurement": "IC50", "setting": "L1210", "value": 670, "unit": "µM"}, {"measurement": "IC50", "setting": "MOLT-4", "value": 650, "unit": "µM"}]}, {"smiles": "CCCSS[C@H]1C(O)[C@@H](CO)O[C@H]1n1ccc(N)nc1=O", "note": "(stereo partly drawn)", "values": [{"measurement": "ICdATP-50", "setting": "CCRF-CEM [4]", "value": 50, "unit": "µM"}]}, {"smiles": "C[C@H](Cn1cnc2c(N)ncnc21)OCP(=O)(O)O", "note": "[TENOFOVIR ANHYDROUS]", "values": [{"measurement": "IC50", "setting": "CCRF-CEM [1]", "value": "> 350", "unit": "µM"}, {"measurement": "IC50", "setting": "FM3A", "value": "> 350", "unit": "µM"}, {"measurement": "EC50", "setting": "[2]", "value": 4.2, "unit": "µM"}, {"measurement": "EC50", "setting": "[3]", "value": 3, "unit": "µM"}, {"measurement": "IC50", "setting": "L1210", "value": "> 350", "unit": "µM"}, {"measurement": "IC50", "setting": "MOLT-4", "value": "> 350", "unit": "µM"}]}, {"smiles": "Cc1cn([C@H]2C[C@H](N=[N+]=[N-])[C@@H](CO)O2)c(=O)[nH]c1=O", "note": "[ZIDOVUDINE]", "values": [{"measurement": "IC50", "setting": "CCRF-CEM [1]", "value": "> 375", "unit": "µM"}, {"measurement": "EC50", "setting": "[2]", "value": 0.004, "unit": "µM"}, {"measurement": "IC50", "setting": "MOLT-4", "value": "> 375", "unit": "µM"}]}, {"smiles": "CSS[C@H]1C[C@H](n2cc(C)c(=O)[nH]c2=O)O[C@@H]1CO", "values": [{"measurement": "IC50", "setting": "CCRF-CEM [1]", "value": 155, "unit": "µM"}, {"measurement": "CC50", "setting": "CCRF-CEM [5]", "value": 120, "unit": "µM"}, {"measurement": "IC50", "setting": "FM3A", "value": 280, "unit": "µM"}, {"measurement": "EC50", "setting": "[2]", "value": 10, "unit": "µM"}, {"measurement": "EC50", "setting": "[3]", "value": 37, "unit": "µM"}, {"measurement": "IC50", "setting": "L1210", "value": 37, "unit": "µM"}, {"measurement": "IC50", "setting": "MOLT-4", "value": 25, "unit": "µM"}]}, {"smiles": "CSS[C@H]1C(O)[C@@H](CO)O[C@H]1n1ccc(N)nc1=O", "note": "(stereo partly drawn)", "values": [{"measurement": "IC50", "setting": "CCRF-CEM [1]", "value": 82, "unit": "µM"}, {"measurement": "ICdATP-50", "setting": "CCRF-CEM [4]", "value": 50, "unit": "µM"}, {"measurement": "CC50", "setting": "CCRF-CEM [6]", "value": 330, "unit": "µM"}, {"measurement": "IC50", "setting": "FM3A", "value": "> 650", "unit": "µM"}, {"measurement": "EC50", "setting": "[2]", "value": "> 65", "unit": "µM"}, {"measurement": "EC50", "setting": "[3]", "value": "> 65", "unit": "µM"}, {"measurement": "IC50", "setting": "L1210", "value": 350, "unit": "µM"}, {"measurement": "IC50", "setting": "MOLT-4", "value": 255, "unit": "µM"}]}, {"smiles": "Cc1cn([C@H]2C[C@H](S)[C@@H](CO)O2)c(=O)[nH]c1=O", "values": [{"measurement": "IC50", "setting": "CCRF-CEM [1]", "value": "> 770", "unit": "µM"}, {"measurement": "EC50", "setting": "[2]", "value": "> 390", "unit": "µM"}, {"measurement": "EC50", "setting": "[3]", "value": "> 390", "unit": "µM"}, {"measurement": "IC50", "setting": "L1210", "value": "> 770", "unit": "µM"}, {"measurement": "IC50", "setting": "MOLT-4 (Homo sapiens)", "value": "> 770", "unit": "µM"}, {"measurement": "IC50", "setting": "FM3A (Mus musculus)", "value": "> 770", "unit": "µM"}]}, {"smiles": "CSS[C@H]1C(O)[C@@H](CO)O[C@H]1n1ccc(=O)[nH]c1=O", "note": "(stereo partly drawn)", "values": [{"measurement": "IC50", "setting": "CCRF-CEM [1]", "value": 160, "unit": "µM"}, {"measurement": "IC50", "setting": "FM3A", "value": "> 650", "unit": "µM"}, {"measurement": "EC50", "setting": "[2]", "value": "> 65", "unit": "µM"}, {"measurement": "EC50", "setting": "[3]", "value": "> 65", "unit": "µM"}, {"measurement": "IC50", "setting": "L1210", "value": 320, "unit": "µM"}, {"measurement": "IC50", "setting": "MOLT-4", "value": 220, "unit": "µM"}]}, {"smiles": "Cc1cn([C@H]2C[C@H](SS[C@H]3C[C@H](n4cc(C)c(O)nc4=O)O[C@@H]3CO)[C@@H](CO)O2)c(=O)nc1O", "values": [{"measurement": "IC50", "setting": "CCRF-CEM [1]", "value": "> 390", "unit": "µM"}, {"measurement": "IC50", "setting": "FM3A", "value": "> 390", "unit": "µM"}, {"measurement": "EC50", "setting": "[2]", "value": 50, "unit": "µM"}, {"measurement": "EC50", "setting": "[3]", "value": 60, "unit": "µM"}, {"measurement": "IC50", "setting": "L1210", "value": "> 390", "unit": "µM"}, {"measurement": "EC50", "setting": "MT4 [7]", "value": 16, "unit": "µM"}, {"measurement": "NA", "setting": "MT4 [8]", "value": "inactive"}, {"measurement": "CC50", "setting": "MT4 [9]", "value": 34, "unit": "µM"}, {"measurement": "IC50", "setting": "MOLT-4", "value": 325, "unit": "µM"}]}, {"smiles": "Nc1ccn([C@H]2C[C@H](S)[C@@H](CO)O2)c(=O)n1", "values": [{"measurement": "EC50", "setting": "[10]", "value": 20, "unit": "µM"}]}]}
